From PMC7816766 (Journal of Medicinal Chemistry, 2020)

Legend:
[1] = cited from earlier work
[2] = tested on: MDA-MB-231 or MDA-MB-468 cells; test: Cell viability/growth of breast cancer cells harboring active STAT3; format: cell-based, human; details: up to 10 μM
STAT3 = STAT3 (Mus musculus, UniProt P42227); format: biochemical; details: STAT3:DNA complexes, hSIE probe, 30 min preincubation at room temperature
STAT1:STAT1 homodimers = biological target: T1, STAT1:STAT1 homodimers (Mus musculus, UniProt P42225); format: biochemical; details: 10 µM, MGFe probe (Fig. S6)
T1 sequence (P42225 2-749 limits assumed): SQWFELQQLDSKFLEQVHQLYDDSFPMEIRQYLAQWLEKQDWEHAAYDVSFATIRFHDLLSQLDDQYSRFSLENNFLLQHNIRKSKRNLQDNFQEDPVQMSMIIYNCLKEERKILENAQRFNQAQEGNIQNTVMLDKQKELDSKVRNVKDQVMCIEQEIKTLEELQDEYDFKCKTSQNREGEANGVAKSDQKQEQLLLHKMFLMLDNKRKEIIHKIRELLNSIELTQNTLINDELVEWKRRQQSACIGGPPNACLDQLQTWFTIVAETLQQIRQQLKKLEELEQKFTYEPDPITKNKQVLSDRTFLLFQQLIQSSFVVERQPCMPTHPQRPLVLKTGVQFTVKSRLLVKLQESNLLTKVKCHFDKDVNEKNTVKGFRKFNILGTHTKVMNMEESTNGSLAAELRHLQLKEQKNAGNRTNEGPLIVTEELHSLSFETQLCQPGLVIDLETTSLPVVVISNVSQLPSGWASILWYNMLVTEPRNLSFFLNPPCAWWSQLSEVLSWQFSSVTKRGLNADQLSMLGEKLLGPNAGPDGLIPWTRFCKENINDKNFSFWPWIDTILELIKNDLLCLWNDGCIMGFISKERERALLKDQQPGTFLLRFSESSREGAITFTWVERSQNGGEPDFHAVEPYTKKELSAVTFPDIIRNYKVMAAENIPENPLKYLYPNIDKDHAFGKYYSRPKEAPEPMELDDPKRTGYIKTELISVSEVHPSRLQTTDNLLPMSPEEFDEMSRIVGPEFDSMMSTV

STAT5:STAT5 homodimers = format: biochemical; details: 10 µM, MGFe probe (Fig. S6)
MDA-MB-231 cells = test: CyQuant cell viability assay, MDA-MB-231; format: cell-based; details: Homo sapiens, MDA-MB-231, 72 h, read-out: Cell viability EC50 MDA-MB-231
MDA-MB-468 cells = test: CyQuant cell viability assay, MDA-MB-468; format: cell-based; details: Homo sapiens, MDA-MB-468, 72 h, read-out: Cell viability EC50 MDA-MB-468
How it was run: (§1)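 Cells in 96-well plates were treated with test compound over a range of concentrations for 72 h, then assayed with CyQuant. Viability was normalised to control as % and plotted against concentration to derive EC50. Media: MCF-10A in DMEM/F12 with 5% horse serum, EGF, insulin and hydrocortisone; other lines in DMEM with 10% heat-inactivated FBS.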

MCF-10A cells = test: CyQuant cell viability assay, MCF-10A; format: cell-based; details: Homo sapiens, 72 h, read-out: Cell viability EC50 MCF-10A
How it was run: as §1

Sequence of STAT3 (P42227 2-770 limits assumed): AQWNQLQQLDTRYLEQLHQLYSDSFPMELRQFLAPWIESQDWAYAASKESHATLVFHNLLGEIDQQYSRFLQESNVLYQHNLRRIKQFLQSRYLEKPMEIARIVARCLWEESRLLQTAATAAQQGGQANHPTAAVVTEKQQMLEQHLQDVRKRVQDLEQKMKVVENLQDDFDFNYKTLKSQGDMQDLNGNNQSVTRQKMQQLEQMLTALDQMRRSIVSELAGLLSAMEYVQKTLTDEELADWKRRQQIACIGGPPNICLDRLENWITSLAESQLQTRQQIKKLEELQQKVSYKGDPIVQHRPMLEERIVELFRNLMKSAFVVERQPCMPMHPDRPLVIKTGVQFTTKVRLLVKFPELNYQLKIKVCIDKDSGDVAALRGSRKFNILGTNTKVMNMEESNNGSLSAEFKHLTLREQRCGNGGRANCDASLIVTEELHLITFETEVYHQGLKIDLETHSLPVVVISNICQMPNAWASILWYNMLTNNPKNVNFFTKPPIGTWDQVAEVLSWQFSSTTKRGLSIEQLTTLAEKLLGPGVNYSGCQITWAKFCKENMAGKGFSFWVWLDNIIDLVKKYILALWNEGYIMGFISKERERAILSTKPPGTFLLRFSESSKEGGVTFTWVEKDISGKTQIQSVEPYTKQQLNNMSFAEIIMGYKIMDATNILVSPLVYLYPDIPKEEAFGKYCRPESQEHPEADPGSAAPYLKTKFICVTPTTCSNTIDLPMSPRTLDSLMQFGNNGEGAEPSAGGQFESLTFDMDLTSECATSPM

SMILES | effect on DNA-binding activity of STAT1:STAT1 homodimers (STAT1:STAT1 homodimers) | effect on DNA-binding activity of STAT5:STAT5 homodimers (STAT5:STAT5 homodimers) | other results
CN(CC(=O)N(Cc1ccc(C2CCCCC2)cc1)c1ccc(C(=O)O)c(O)c1)S(=O)(=O)c1c(F)c(F)c(F)c(F)c1F [BP-1-102] | – | – | cellular activities of parent lead compounds [1]: 10 to 20 µM
O=C(O)c1ccc(N(Cc2ccc(C3CCCCC3)cc2)C(=O)[C@H]2CCN2S(=O)(=O)c2c(F)c(F)c(F)c(F)c2F)cc1O [Compound 5a, (R)-4-(N-(4-cyclohexylbenzyl)-1-((perfluorophenyl)sulfonyl)azetidine-2-carboxamido)-2-hydroxybenzoic acid] | – | – | activity against breast cancer cells [2]: no activity
O=C(O)c1ccc(N(Cc2ccc(C3CCCCC3)cc2)C(=O)C2CN(S(=O)(=O)c3c(F)c(F)c(F)c(F)c3F)C2)cc1O [Compound 5c] | – | – | EMSA IC50 (STAT3): loss of activity
O=C(O)c1ccc(N(Cc2ccc(C3CCCC3)cc2)C(=O)[C@H]2CCN2S(=O)(=O)c2c(F)c(F)c(F)c(F)c2F)cc1O [Compound 5e] | minimal effect | minimal effect | –
O=C(O)c1ccc(N(Cc2ccc(C3CCOCC3)cc2)C(=O)[C@H]2CCN2S(=O)(=O)c2c(F)c(F)c(F)c(F)c2F)cc1O [Compound 5g] | minimal effect | minimal effect | –
O=C(O)c1cc(F)c(N(Cc2ccc(C3CCCCC3)cc2)C(=O)[C@H]2CCN2S(=O)(=O)c2c(F)c(F)c(F)c(F)c2F)cc1O [Compound 5i] | minimal effect | minimal effect | –
O=C(O)c1ccc(N(Cc2ccc(C3CCCCC3)nc2)C(=O)[C@H]2CCN2S(=O)(=O)c2c(F)c(F)c(F)c(F)c2F)cc1O [Compound 5m] | minimal effect | minimal effect | –
O=C(O)c1ccc(N(Cc2ccc(C3CCOCC3)nc2)C(=O)[C@H]2CCN2S(=O)(=O)c2c(F)c(F)c(F)c(F)c2F)cc1O [Compound 5n] | minimal effect | minimal effect | –
O=C([C@H]1CCN1S(=O)(=O)c1c(F)c(F)c(F)c(F)c1F)N(Cc1ccc(C2CCCCC2)cc1)c1ccc(-c2nnn[nH]2)cc1 [Compound 6e] | – | – | activity against breast cancer cells [2]: weak cellular activity; EC50 (MDA-MB-231 cells): > 10 µM

Further lines, with some results ahead:

effect on DNA-binding activity of STAT1:STAT1 homodimers (STAT1:STAT1 homodimers) | effect on DNA-binding activity of STAT5:STAT5 homodimers (STAT5:STAT5 homodimers) | SMILES | other results
minimal effect | minimal effect | COC(=O)c1ccc(N(Cc2ccc(C3CCCCC3)cc2)C(=O)[C@H]2CCN2S(=O)(=O)c2c(F)c(F)c(F)c(F)c2F)cc1O [Compound 7a] | EC50 (MDA-MB-468 cells): 2.5 µM; EC50 (MCF-10A cells): 4.3 µM
minimal effect | minimal effect | COC(=O)c1ccc(N(Cc2ccc(C3CCCCC3)cc2)C(=O)[C@H]2CCN2S(=O)(=O)c2c(F)c(F)c(F)c(F)c2F)c(F)c1 [Compound 7b] | EC50 (MCF-10A cells): 6 µM
